From ChEMBL document CHEMBL2169790, “Selective inhibitors of aldo-keto reductases AKR1C1 and AKR1C3 discovered by virtual screening of a fragment library” (J Med Chem, 2012)

Legend:
[1] = biological target: T1, Aldo-keto reductase family 1 member C3 (Homo sapiens, UniProt P42330); experiment: Inhibition of human recombinant AKR1C3 assessed as 1-acenaphthenol oxidation by spectrophotometry
T1 sequence (P42330 whole entry): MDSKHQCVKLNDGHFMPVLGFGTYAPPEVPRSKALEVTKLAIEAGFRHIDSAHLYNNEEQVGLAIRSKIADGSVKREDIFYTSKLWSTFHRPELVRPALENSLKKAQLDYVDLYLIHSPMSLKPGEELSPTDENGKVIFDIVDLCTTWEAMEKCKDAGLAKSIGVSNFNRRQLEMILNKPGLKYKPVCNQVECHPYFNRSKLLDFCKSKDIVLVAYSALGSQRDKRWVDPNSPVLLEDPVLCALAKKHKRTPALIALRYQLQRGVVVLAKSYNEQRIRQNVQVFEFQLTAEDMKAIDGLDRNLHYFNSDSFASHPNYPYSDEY
How it was run: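 NADH formation was monitored at 340 nm using initial velocities. IC50 was read graphically from log10[inhibitor] versus % inhibition. Ki was derived by Cheng-Prusoff for competitive inhibition.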

[2] = biological target: T2, Aldo-keto reductase family 1 member C1 (Homo sapiens, UniProt Q04828); experiment: Inhibition of human recombinant AKR1C1 assessed as 1-acenaphthenol oxidation by spectrophotometry
T2 sequence (Q04828 whole entry): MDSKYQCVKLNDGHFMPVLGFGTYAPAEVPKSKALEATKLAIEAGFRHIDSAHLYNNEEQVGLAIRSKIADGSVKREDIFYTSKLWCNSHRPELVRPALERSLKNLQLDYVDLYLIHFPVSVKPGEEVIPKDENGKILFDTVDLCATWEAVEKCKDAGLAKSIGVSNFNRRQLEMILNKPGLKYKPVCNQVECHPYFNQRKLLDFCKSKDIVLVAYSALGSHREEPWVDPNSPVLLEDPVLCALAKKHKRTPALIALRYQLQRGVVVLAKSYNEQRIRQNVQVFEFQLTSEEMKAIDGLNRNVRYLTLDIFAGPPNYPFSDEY

[3] = biological target: T3, Aldo-keto reductase family 1 member C3 (Homo sapiens) (UniProt P42330); experiment: Inhibition of human recombinant AKR1C3 assessed as 1-acenaphthenol oxidation at 400 uM by spectrophotometry
T3 sequence (whole entry): T1 sequence (P42330 whole entry)

[4] = biological target: T4, Aldo-keto reductase family 1 member C1 (Homo sapiens) (UniProt Q04828); experiment: Inhibition of human recombinant AKR1C1 assessed as 1-acenaphthenol oxidation at 400 uM by spectrophotometry
T4 sequence (whole entry): T2 sequence (Q04828 whole entry)
How it was run: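 Recombinant AKR1C1 (0.3 μM) oxidizing 30 μM 1-acenaphthenol with 2.3 mM NAD+ in 100 mM phosphate pH 9.0, 0.005% triton X-114, 5% DMSO. NADH increase was followed at 340 nm.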

[5] = biological target: T1, Aldo-keto reductase family 1 member C3; experiment: Inhibition of human recombinant AKR1C3 assessed as S-tetralol oxidation by micro plate fluorescence reader based assay
How it was run: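 Fluorometric plate-reader read-out of NADPH formation as initial velocity. Each inhibitor concentration run in quadruplicate. IC50 from fit to y = range/(1+I/IC50)^s + background.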

[6] = biological target: T4, Aldo-keto reductase family 1 member C1 (Homo sapiens); experiment: Inhibition of human recombinant AKR1C1 assessed as S-tetralol oxidation at 300 uM by micro plate fluorescence reader based assay
How it was run: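 Buffer was 100 mM K3PO4 pH 7.0 with 200 μM NADP+ and 4% DMSO final. Inhibitor was tested at 300 μM, in quadruplicate. Rates are initial velocities.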

[7] = biological target: T5, Aldo-keto reductase family 1 member C4 (Homo sapiens) (UniProt P17516); experiment: Inhibition of human recombinant AKR1C4 assessed as S-tetralol oxidation at 300 uM by micro plate fluorescence reader based assay
T5 sequence (whole entry): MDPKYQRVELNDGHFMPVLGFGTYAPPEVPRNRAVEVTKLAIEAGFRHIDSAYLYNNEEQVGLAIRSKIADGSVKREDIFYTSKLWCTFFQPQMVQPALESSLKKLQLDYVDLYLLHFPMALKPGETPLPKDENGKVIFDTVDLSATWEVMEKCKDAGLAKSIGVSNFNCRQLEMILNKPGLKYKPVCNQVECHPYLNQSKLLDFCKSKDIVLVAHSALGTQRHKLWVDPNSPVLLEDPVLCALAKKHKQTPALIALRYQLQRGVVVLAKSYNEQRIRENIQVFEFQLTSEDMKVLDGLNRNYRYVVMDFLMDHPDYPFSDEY
How it was run: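 NADPH production was measured fluorometrically. Inhibitor was tested at 300 μM, quadruplicate wells. Inhibition was taken from initial velocities.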

[8] = biological target: T1, Aldo-keto reductase family 1 member C3; experiment: Competitive inhibition of human recombinant AKR1C3 assessed as S-tetralol oxidation by Cheng-Prusoff equation analysis
How it was run: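 NADPH formation followed fluorometrically; initial velocities measured in quadruplicate per inhibitor concentration. IC50 fitted as y = range/(1+I/IC50)^s + background, then converted to Ki with the Cheng-Prusoff equation for competitive inhibition.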

Ki [1] [µM]	inhibition [3] [%]	inhibition [4] [%]	SMILES	also measured
144		39.5	Cc1cc(Nc2cc(C(=O)O)ccc2C)nc(C)n1	
	17.8	22.5	NC(=O)c1ccccc1NC(=O)c1ccncc1	
2		< 10	O=C(CC1SC(=O)NC1=O)Nc1ccccc1O (stereo not drawn)	IC50 [5]: 0.213 µM; inhibition [6]: 37%; inhibition [7]: 35%; Ki [8]: 0.107 µM
	48.8	30.1	O=C(O)c1cc(NC(=O)c2ccccc2F)ccc1O	
111		43.1	Cc1ccc(S(=O)(=O)Nc2cccc(C(=O)O)c2)cc1	
76			O=C1COc2ccc(C(=O)c3ccccc3)cc2CN1	
54			O=C(O)c1cc(-c2cccc(O)c2)nc2ccccc12	
32		43.5	O=C1CCC2(c3ccccc3)Nc3ccccc3N12 (stereo not drawn)	IC50 [5]: 5.46 µM; Ki [8]: 2.73 µM
	18.4		O=C(O)CNC=C1C(=O)CC(c2ccccc2)CC1=O (stereo not drawn)	

Continued, compound first:

SMILES	Ki [1] [µM]	inhibition [3] [%]	inhibition [4] [%]	also measured
O=C(O)CCNS(=O)(=O)c1ccc2ccccc2c1	148			
O=C(CSc1ncnc2[nH]cnc12)Nc1ccccn1		44.3		Ki [2]: 69 µM
Cc1cc(C(=O)Nc2ccc(O)c(C(=O)O)c2)oc1C	82		< 10	
CC(=O)Nc1ccc(C(C#N)c2ccccc2)cc1 (stereo not drawn)	87			
O=C(O)c1cccc(Nc2nc3ccccc3[nH]2)c1	142		< 10	
CN(c1ccc(C(=O)O)cc1)S(=O)(=O)c1ccccc1	148			
O=C(O)CCNc1cc2ccccc2cc1C(=O)O	44			
O=C(O)c1ccc(CNCc2ccccn2)cc1		51.2	< 10	
NC(=O)c1ccccc1/N=C/c1cccc(O)c1	36		< 10	
O=C(NCc1cc(=O)[nH]cn1)c1cc2ccccn2n1	118		< 10	
O=CN1CCN(C(=O)c2ccc3ccccc3c2)CC1		46.7		Ki [2]: 64 µM
Cc1cccc(C(=O)Nc2ccccc2C(N)=O)c1		10.8	< 10	
O=C(O)c1cccc(NCC(=O)c2ccccc2)c1	72		44.8	
Cc1oc(C(N)=O)cc1COc1ccccc1C(N)=O		53.4		Ki [2]: 122 µM
Cc1ccc(NC(=O)c2cccnc2)c(C(=O)O)c1		33.1	47.4	
Cc1ccn(Cc2cc(C(=O)O)c3ccccc3n2)n1	117			
